In ChEMBL document CHEMBL5678805, “Intermittent administration of MEK inhibitor GDC-0973 plus PI3K inhibitor GDC-0941 triggers robust apoptosis and tumor growth inhibition” (Cancer Res, 2012):
Calls of active or inactive are those of the source. The rule behind the calls is not given here.

Experiments:
[1] = target: ALK tyrosine kinase receptor (Homo sapiens, UniProt Q9UM73); test: Inhibition of ALK (unknown origin)
[2] = target: Serine/threonine-protein kinase B-raf (Homo sapiens, UniProt P15056); test: Inhibition of BRAF (unknown origin)
[3] = target: Death-associated protein kinase 1 (Homo sapiens, UniProt P53355); test: Inhibition of DAPK1 (unknown origin)
Death-associated protein kinase 1, sequence (P53355 whole entry): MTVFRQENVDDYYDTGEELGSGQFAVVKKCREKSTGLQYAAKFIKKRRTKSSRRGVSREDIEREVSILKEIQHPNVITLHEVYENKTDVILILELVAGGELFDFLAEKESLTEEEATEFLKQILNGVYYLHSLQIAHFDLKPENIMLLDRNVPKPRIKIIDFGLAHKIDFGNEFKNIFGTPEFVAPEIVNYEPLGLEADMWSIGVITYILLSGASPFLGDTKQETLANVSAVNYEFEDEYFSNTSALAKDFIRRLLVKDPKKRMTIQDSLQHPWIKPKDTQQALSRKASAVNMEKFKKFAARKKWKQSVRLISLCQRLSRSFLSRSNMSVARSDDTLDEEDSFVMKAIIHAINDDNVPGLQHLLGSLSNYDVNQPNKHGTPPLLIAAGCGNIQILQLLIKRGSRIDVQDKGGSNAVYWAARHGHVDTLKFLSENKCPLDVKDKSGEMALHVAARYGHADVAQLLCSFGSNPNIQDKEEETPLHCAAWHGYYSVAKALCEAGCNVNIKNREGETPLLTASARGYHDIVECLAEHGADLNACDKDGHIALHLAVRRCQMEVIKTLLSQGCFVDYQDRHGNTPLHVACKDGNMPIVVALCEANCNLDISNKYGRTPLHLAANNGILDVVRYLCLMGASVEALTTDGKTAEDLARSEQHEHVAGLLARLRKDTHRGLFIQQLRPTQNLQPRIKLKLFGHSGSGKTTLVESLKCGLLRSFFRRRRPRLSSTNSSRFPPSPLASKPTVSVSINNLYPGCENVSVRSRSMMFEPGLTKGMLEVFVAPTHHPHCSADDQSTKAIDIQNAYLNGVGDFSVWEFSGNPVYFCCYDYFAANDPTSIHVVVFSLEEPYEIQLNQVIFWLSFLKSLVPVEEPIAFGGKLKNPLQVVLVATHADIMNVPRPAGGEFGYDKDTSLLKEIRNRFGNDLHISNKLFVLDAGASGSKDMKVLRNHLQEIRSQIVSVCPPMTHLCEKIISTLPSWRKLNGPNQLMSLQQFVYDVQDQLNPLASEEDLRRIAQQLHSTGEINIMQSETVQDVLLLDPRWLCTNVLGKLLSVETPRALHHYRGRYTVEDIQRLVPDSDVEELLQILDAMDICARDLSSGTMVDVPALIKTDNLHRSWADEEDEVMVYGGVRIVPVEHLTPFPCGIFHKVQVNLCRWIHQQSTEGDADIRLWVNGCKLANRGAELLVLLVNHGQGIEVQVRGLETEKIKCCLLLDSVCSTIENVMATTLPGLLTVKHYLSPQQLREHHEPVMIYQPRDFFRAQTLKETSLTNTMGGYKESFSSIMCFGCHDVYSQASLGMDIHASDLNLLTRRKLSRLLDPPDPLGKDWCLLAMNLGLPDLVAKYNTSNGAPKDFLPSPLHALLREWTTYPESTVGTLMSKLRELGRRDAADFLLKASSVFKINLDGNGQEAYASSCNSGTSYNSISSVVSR

[4] = target: Vascular endothelial growth factor receptor 1 (Homo sapiens, UniProt P17948); test: Inhibition of Flt1 (unknown origin)
[5] = target: Beta-adrenergic receptor kinase 1 (Homo sapiens, UniProt P25098); test: Inhibition of GRK2 (unknown origin)
Beta-adrenergic receptor kinase 1, sequence (P25098 whole entry): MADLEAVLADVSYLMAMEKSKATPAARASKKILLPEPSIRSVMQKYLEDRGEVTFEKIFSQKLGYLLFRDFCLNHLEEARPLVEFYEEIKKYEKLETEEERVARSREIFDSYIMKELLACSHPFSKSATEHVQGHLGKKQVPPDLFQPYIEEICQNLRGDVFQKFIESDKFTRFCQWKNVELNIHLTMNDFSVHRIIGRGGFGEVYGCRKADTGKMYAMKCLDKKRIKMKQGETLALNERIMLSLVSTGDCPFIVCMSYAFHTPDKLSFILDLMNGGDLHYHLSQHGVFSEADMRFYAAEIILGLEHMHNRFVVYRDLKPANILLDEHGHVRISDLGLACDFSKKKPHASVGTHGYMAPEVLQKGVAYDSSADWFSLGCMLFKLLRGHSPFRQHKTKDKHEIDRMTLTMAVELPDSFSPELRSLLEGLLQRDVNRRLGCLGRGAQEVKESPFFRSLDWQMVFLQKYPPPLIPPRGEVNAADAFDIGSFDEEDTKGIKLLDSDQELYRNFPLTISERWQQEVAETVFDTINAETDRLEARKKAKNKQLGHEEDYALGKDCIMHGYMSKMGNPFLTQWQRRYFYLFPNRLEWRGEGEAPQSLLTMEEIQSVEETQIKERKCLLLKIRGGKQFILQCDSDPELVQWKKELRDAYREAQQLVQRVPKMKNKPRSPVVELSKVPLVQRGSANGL

[6] = target: Inhibitor of nuclear factor kappa-B kinase subunit alpha (Homo sapiens, UniProt O15111); test: Inhibition of IKKa (unknown origin)
[7] = target: Mitogen-activated protein kinase 8 (Homo sapiens, UniProt P45983); test: Inhibition of JNK1 (unknown origin)
Mitogen-activated protein kinase 8, sequence (P45983 whole entry): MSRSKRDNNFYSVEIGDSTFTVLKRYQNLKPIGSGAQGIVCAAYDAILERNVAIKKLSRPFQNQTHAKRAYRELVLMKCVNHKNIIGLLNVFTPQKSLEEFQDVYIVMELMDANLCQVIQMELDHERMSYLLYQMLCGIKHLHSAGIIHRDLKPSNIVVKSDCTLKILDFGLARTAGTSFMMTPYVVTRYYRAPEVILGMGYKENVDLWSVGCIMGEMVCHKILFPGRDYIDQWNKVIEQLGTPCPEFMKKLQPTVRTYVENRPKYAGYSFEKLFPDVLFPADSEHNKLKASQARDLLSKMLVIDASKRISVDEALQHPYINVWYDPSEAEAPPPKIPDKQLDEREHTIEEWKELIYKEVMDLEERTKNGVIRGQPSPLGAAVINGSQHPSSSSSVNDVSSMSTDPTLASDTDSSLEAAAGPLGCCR

[8] = target: Mitogen-activated protein kinase kinase kinase kinase 3 (Homo sapiens, UniProt Q8IVH8); test: Inhibition of MAP4K3 (unknown origin)
[9] = target: Serine/threonine-protein kinase MARK1 (Homo sapiens, UniProt Q9P0L2); test: Inhibition of MARK1 (unknown origin)
Serine/threonine-protein kinase MARK1, sequence (Q9P0L2 whole entry): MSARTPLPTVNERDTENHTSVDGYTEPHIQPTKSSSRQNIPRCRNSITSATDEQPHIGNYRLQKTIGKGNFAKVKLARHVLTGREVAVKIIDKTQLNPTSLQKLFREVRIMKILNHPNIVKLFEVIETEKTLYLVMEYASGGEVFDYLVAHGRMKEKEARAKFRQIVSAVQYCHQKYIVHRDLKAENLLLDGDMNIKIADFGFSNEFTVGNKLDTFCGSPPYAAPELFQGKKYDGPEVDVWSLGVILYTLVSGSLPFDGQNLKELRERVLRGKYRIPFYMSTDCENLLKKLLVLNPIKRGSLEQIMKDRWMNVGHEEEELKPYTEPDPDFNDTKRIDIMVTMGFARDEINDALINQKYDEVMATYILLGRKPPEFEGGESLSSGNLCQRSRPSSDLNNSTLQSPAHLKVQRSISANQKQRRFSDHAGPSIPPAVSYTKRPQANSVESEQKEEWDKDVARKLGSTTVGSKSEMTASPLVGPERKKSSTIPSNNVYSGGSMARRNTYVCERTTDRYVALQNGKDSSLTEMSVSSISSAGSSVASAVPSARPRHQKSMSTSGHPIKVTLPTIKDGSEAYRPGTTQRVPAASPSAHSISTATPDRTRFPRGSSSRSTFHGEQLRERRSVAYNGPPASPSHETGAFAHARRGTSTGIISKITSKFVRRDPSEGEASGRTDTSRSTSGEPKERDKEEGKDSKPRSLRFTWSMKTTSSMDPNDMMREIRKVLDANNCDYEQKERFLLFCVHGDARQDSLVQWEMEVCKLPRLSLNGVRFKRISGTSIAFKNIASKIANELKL

[10] = target: Dual specificity mitogen-activated protein kinase kinase 4 (Homo sapiens, UniProt P45985); test: Inhibition of MKK4 (unknown origin)
[11] = target: Dual specificity mitogen-activated protein kinase kinase 6 (Homo sapiens, UniProt P52564); test: Inhibition of MKK6 (unknown origin)
[12] = target: Dual specificity mitogen-activated protein kinase kinase 7 (Homo sapiens, UniProt O14733); test: Inhibition of MKK7beta (unknown origin)
[13] = target: Ribosomal protein S6 kinase beta-1 (Homo sapiens, UniProt P23443); test: Inhibition of p70S6K (unknown origin)
[14] = target: Serine/threonine-protein kinase PAK 6 (Homo sapiens, UniProt Q9NQU5); test: Inhibition of PAK6 (unknown origin)
[15] = target: Protein kinase C alpha type (Homo sapiens, UniProt P17252); test: Inhibition of PKC alpha (unknown origin)
[16] = target: Ribosomal protein S6 kinase alpha-1 (Homo sapiens, UniProt Q15418); test: Inhibition of Rsk1 (unknown origin)
[17] = tested on: Calu-6; test: Antitumor activity against human Calu-6 cells harboring KRAS Q61K and TP53 R196 mutant xenografted in mouse assessed as tumor growth inhibition at 5 mg/kg, po; format: functional; settings: read-out: TGI
Method in brief: (§1)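 Single-agent dose ranging in human tumor xenograft mice at 2.5, 5 or 10 mg/kg oral. Tumor volume was measured by caliper as (L×W×W)/2. %TGI = 100×[1 − AUC(treatment/d)/AUC(vehicle/d)] from the fitted growth curve per dose group, relative to vehicle.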

[18] = tested on: NCI-H441; test: Antitumor activity against human NCI-H441 cells harboring KRAS G12V/TP53 R158L/MET high mutant xenografted in mouse assessed as tumor growth inhibition at 5 mg/kg, po; format: functional; settings: read-out: TGI
Method in brief: (§2)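 Human tumor xenografts in mice were dosed orally at the indicated mg/kg. Tumor volume was measured with calipers as (L×W×W)/2. %TGI = 100 × [1 − (AUC treatment/d)/(AUC vehicle/d)], using the area under the fitted tumor-growth curve per day for each dose group relative to vehicle.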

[19] = tested on: SK-OV-3; test: Antitumor activity against human SK-OV-3 cells harboring FBXW7 R505L and CDKN2A mutant xenografted in mouse assessed as tumor growth inhibition at 5 mg/kg, po; format: functional; settings: read-out: TGI; method in brief: as §2
[20] = tested on: MIA PaCa-2; test: Antitumor activity against human MIA PaCa-2 cells harboring KRAS G12C/NOTCH1 L2458V mutant xenografted in mouse assessed as tumor growth inhibition at 10 mg/kg, po; format: functional; settings: read-out: TGI; method in brief: as §1
[21] = tested on: A375.X1; test: Antitumor activity against human A375.X1 cells xenografted in mouse assessed as reduction in ERK phosphorylation at 1 to 10 mg/kg, po by Western blot analysis; format: functional, organism-based; settings: dose 1-10 mg/kg, time 74-96 hrs, TDE = time-dependent effect
Method in brief: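 A375.X1 xenograft mice were dosed orally at 1, 3, 5 or 10 mg/kg once daily for 3 days. Tumors were collected 2, 8 and 24 h after the last dose, pulverized frozen and resolved by 4–12% SDS-PAGE. p-ERK1/2 and t-ERK1/2 were measured by Western blot and quantified by band intensity, relative to vehicle-treated mice (0 h).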

[22] = tested on: 888-mel; test: Antiproliferative activity against human 888-mel cells assessed reduction in cell viability incubated for 4 days in presence of 4-(2-(1H-indazol-4-yl)-6-((4-(methylsulfonyl)piperazin-1-yl)methyl)thieno[3,2-d]pyrimidin-4-yl)morpholine by celltiter-glo assay; format: functional; settings: time 4 day
Method in brief: (§3)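 4-day CellTiter-Glo viability read-out on melanoma lines, cells exposed to increasing concentrations of each inhibitor alone and in combination.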

[23] = tested on: C32; test: Antiproliferative activity against human C32 cells assessed reduction in cell viability incubated for 4 days in presence of 4-(2-(1H-indazol-4-yl)-6-((4-(methylsulfonyl)piperazin-1-yl)methyl)thieno[3,2-d]pyrimidin-4-yl)morpholine by celltiter-glo assay; format: functional; settings: time 4 day; method in brief: as §3
[24] = tested on: LOX IMVI; test: Antiproliferative activity against human LOX IMVI cells assessed reduction in cell viability incubated for 4 days in presence of 4-(2-(1H-indazol-4-yl)-6-((4-(methylsulfonyl)piperazin-1-yl)methyl)thieno[3,2-d]pyrimidin-4-yl)morpholine by celltiter-glo assay; format: functional; settings: time 4 day; method in brief: as §3
[25] = tested on: RPMI-7951; test: Antiproliferative activity against human RPMI-7951 cells assessed reduction in cell viability incubated for 4 days in presence of 4-(2-(1H-indazol-4-yl)-6-((4-(methylsulfonyl)piperazin-1-yl)methyl)thieno[3,2-d]pyrimidin-4-yl)morpholine by celltiter-glo assay; format: functional; settings: time 4 day; method in brief: as §3
[26] = tested on: DLD-1; test: Antitumor activity against human DLD-1 cells xenografted in mouse assessed as tumor growth inhibition at 10 mg/kg, po administered every third day for 21 days; format: functional; settings: DLD-1, 504 h, time 21 day, read-out: TGI
Method in brief: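 Human tumor xenografts in mice. Drugs given orally, as single agents or combined with the PI3K inhibitor. Schedules were daily (QD) or every third day (Q3D) over 21 days. Tumor volume was measured by caliper as (L×W×W)/2. %TGI = 100×[1 − AUC(treatment/d)/AUC(vehicle/d)] from fitted growth curves, with group means. Tumor lysates were immunoblotted for pS6.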

[27] = tested on: 888-mel; test: Inhibition of ERK phosphorylation in human 888-mel cells incubated for 24 hrs in presence of 4-(2-(1H-indazol-4-yl)-6-((4-(methylsulfonyl)piperazin-1-yl)methyl)thieno[3,2-d]pyrimidin-4-yl)morpholine by immunoblotting analysis; format: cell-based
[28] = tested on: 888-mel; test: Upregulation of Bim level in human 888-mel cells preincubated with compound for 24 hrs followed by compound washout and measured after 2 hrs by immunoblotting analysis; format: functional, cell-based
[29] = tested on: A2058; test: Antitumor activity against human A2058 cells harboring BRAF V600E/PTEN deletion mutant xenografted in mouse assessed as increase in Bims level at 15 mg/kg, po administered every third day for 21 days and measured after 8 hrs post dose by Western blot analysis; format: functional, organism-based; settings: time 512.0 hrs
[30] = tested on: A2058; test: Antitumor activity against human A2058 cells harboring BRAF V600E/PTEN deletion mutant xenografted in mouse assessed as decrease in tumor volume at 10 mg/kg, po administered once weekly for 21 days in presence of GDC-0980 by digital calipers analysis; format: functional, organism-based; settings: time 21.0 day

ALK tyrosine kinase receptor, sequence (Q9UM73 whole entry): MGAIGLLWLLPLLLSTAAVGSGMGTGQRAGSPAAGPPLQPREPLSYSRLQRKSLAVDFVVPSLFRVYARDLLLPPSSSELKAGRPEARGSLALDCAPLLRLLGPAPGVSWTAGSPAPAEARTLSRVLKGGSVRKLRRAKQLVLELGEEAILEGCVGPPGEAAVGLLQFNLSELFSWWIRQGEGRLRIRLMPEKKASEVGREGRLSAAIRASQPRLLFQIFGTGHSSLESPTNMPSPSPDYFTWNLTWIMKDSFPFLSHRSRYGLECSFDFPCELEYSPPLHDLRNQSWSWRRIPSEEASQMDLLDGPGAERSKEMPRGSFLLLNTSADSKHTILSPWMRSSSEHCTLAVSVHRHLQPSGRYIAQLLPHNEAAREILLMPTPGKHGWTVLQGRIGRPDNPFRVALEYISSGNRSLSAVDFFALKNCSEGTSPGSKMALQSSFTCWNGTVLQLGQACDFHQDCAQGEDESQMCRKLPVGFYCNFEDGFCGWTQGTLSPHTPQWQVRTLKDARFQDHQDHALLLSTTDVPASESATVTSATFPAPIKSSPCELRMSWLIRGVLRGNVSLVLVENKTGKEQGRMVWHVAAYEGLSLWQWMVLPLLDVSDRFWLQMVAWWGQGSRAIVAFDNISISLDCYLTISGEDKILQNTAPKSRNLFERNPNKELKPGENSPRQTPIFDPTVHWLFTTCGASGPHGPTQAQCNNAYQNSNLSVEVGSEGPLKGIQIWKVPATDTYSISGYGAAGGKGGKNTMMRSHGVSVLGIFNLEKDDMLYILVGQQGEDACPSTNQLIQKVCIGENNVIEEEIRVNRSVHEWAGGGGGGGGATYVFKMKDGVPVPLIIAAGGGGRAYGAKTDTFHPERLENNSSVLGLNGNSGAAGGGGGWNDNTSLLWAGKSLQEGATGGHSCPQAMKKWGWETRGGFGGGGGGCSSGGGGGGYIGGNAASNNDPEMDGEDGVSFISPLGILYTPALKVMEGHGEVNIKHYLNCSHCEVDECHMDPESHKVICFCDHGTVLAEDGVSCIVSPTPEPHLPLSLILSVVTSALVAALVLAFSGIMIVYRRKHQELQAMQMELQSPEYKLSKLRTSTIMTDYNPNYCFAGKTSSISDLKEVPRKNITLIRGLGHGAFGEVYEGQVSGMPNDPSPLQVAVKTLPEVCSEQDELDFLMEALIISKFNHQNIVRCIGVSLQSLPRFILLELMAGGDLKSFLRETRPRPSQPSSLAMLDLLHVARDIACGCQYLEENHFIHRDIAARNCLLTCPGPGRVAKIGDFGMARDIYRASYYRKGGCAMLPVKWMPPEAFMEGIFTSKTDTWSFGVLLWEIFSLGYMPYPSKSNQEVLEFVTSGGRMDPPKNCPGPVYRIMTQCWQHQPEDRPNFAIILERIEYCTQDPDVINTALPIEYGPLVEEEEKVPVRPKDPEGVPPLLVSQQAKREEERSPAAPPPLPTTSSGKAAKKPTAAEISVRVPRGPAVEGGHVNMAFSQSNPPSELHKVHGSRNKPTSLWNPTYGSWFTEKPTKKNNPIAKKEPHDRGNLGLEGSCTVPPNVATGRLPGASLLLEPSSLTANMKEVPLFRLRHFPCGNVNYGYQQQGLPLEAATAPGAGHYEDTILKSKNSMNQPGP

## O=C(c1ccc(F)c(F)c1Nc1ccc(I)cc1F)N1CC(O)([C@@H]2CCCCN2)C1 [COBIMETINIB]
[1]
  IC50: > 10 µM
[2]
  IC50: > 10 µM
[3]
  IC50: > 10 µM
[4]
  IC50: > 10 µM
[5]
  IC50: > 10 µM
[6]
  IC50: > 10 µM
[7]
  IC50: > 10 µM
[8]
  IC50: > 10 µM
[9]
  IC50: > 10 µM
[10]
  IC50: > 10 µM
[11]
  IC50: > 10 µM
[12]
  IC50: > 10 µM
[13]
  IC50: > 10 µM
[14]
  IC50: > 10 µM
[15]
  IC50: > 10 µM
[16]
  IC50: > 10 µM
[17]
  inhibition in vivo at 5 mg/kg: 80%
[18]
  inhibition in vivo at 5 mg/kg: 59%
[19]
  inhibition in vivo at 5 mg/kg: 69%
[20]
  inhibition in vivo at 10 mg/kg: 12%
[21]
  Activity: Tde
[22]
  Activity: 60%
[23]
  Activity: 60%
[24]
  Activity: 60%
[25]
  Activity: 60%
[26]
  inhibition in vivo at 10 mg/kg: 18%
[27]
  inhibition: Active
[28]
  Activity: Active
[29]
  Activity: Active
[30]
  Activity: Active
